Laboratory results reported in ChEMBL document CHEMBL4513216, “Probing the Open Global Health Chemical Diversity Library for Multistage-Active Starting Points for Next-Generation Antimalarials” (ACS Infect Dis, 2020).

Test: Toxicity liver stage against HepG2, at 10uM
Type: cell-based
Design: test concentration 10 uM, cell line HepG2-A16-CD81EGFP
Conditions: human, HepG2-A16-CD81EGFP cells; read-out: INHIBITION
Procedure, shortened: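 Uninfected HepG2-A16-CD81EGFP cells, 3 × 10^3 per well, 1536-well, plated on prespotted compound at 10 μM final, parasite-free screening media added to match infected plates; puromycin 10 μM positive, DMSO 0.5% negative; run in parallel with 48 h PbLuc assay at 37 °C, 5% CO2; viability by CellTiter-Glo luminescence, normalized to controls.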

| SMILES | cytotoxicity at 10 µM |
| --- | --- |
| COc1ccnc(NCc2ccccc2Cn2cccn2)n1 | -0.81% |
| CC(=O)N1CCC(N2CCOC[C@H]2c2nc(-c3ccc(Cl)s3)c[nH]2)CC1 | 2.29% |
| CS(=O)(=O)NC[C@H]1Cn2c(-c3ccc4c(c3)OCCO4)cnc2CO1 | -11.1% |
| COCCNC(=O)c1cnc(N(C)C)nc1C | -5.33% |
| COCC1CN(Cc2ccc(OC)cc2)S(=O)(=O)c2cnccc2O1 (stereo unspecified) | -1.78% |
| COc1ccc(C(=O)N2CC(=O)N(C3CCC3)CC(O)C2)c(OC)c1 (stereo unspecified) | -0.373% |
| CCS(=O)(=O)N1CC(=O)N(Cc2ccccc2OC)CC(O)C1 (stereo unspecified) | -95.5% |
| COC1CN(C(=O)Cc2cccs2)CCC(=O)N(C)c2ccccc21 (stereo unspecified) | -11.6% |
| CC(C)CNC(=O)c1cn(-c2ccccn2)c(=O)c2ccccc12 | 0.318% |
| CC(C)(C)OC(=O)Cn1cccc(S(=O)(=O)N2CCCCCC2)c1=O | -2.28% |
| Cc1nc(C)c(CC(=O)NCc2ccc(F)cc2F)s1 | -91.9% |
| Cc1nccn1-c1ccc(=O)n(CCNC(=O)Cc2ccccc2)n1 | -4.17% |
| O=C(CN1C(=O)CCC1=O)NCc1cc(C2CC2)n(C2CCCC2)n1 | 1.74% |
| O=C(NCc1cccs1)C1CCCN(c2cc(-n3cncn3)ncn2)C1 (stereo unspecified) | 0.827% |
| Cn1c(C(=O)N2CCOCC2)nc2c1CCN(c1ncccn1)C2 | 1.7% |
| Cn1cc(CN2CCN3C[C@H](Oc4cccnc4)C[C@H]3C2)cn1 | 3.07% |
| Cc1ccc(CN2C[C@@H]3COC[C@]3(COc3ccc(C#N)cn3)C2)o1 | 0.777% |
| CCS(=O)(=O)N1CCC2(CC1)CN(c1cncnc1)C(=O)CO2 | 6.91% |
| Cc1nc(N2CCCC2)nc2c1CCN(C(=O)N(C)C)CC2 | 7.05% |
| O=c1[nH]c2nc(NC3CC3)ncc2c(=O)n1-c1ccc(F)cc1 | -4.06% |
| Cc1ccc(-n2nnc(C(=O)O)c2C)c(C)c1 | -0.185% |
| CC(C)CNC(=O)c1c(-n2cnnn2)sc2c1CCC2 | -4.56% |
| O=C(NCCCn1ccnc1)C1CCC(=O)N1Cc1cccs1 (stereo unspecified) | -4.94% |

| SMILES | cytotoxicity at 10 µM |
| --- | --- |
| CC(C)NC(=O)[C@H]1CN(Cc2ccccc2)C[C@@H]1C(=O)c1ccccc1 | 7.84% |
| Cc1noc(C)c1-c1cccc(C2CN(S(=O)(=O)N(C)C)CCO2)n1 (stereo unspecified) | 11.4% |
| CN(Cc1ccc(F)cc1)[C@@H]1CN(S(C)(=O)=O)C[C@H]1O | -3.22% |
| Cc1ncccc1C(=O)N1CCC2(CCc3ccccc3C(=O)N2)C1 (stereo unspecified) | 4.28% |
| CN(C(=O)NC1CC1)C1CCN(c2ccc(Cl)cc2)CC1 | -8.39% |
| Cc1ccc(C(C)NC(=O)N2CCN(C(=O)CC(F)(F)F)CC2)o1 (stereo unspecified) | 43.3% |
| Cc1ccc(O)c(CNc2cccc(CN3CCN(C)CC3)c2)n1 | -2% |
| CCOCCOC(C)C(=O)Nc1ccc2ccn(CC(=O)NC)c2c1 (stereo unspecified) | 2.3% |
| CCc1ccccc1CNC(=O)NCc1cnn(C)c1 | 2.14% |
| Cc1cc(C)n(CC(C)NC(=O)C2(c3ccc(F)cc3)CC2)n1 (stereo unspecified) | 11.5% |
| Cc1cc(C(=O)NCC2SCCc3ccccc32)no1 (stereo unspecified) | 3.41% |
| CC(C)OCCC(=O)NCC(c1c(F)cccc1F)N(C)C (stereo unspecified) | -1.19% |
| CC1CCN(Cc2ccccc2CNC(=O)C2CNC(=O)N2)CC1 (stereo unspecified) | 2.16% |
| CC1(C)CN(C(CNS(C)(=O)=O)c2ccc(Cl)cc2)CCO1 (stereo unspecified) | 9.12% |
| CCN(CCCc1ccccc1C)S(C)(=O)=O | 2.86% |
| COc1ccc(NC(=O)N2CCC(c3noc(C)n3)CC2)cc1C | 17.2% |
| COc1ccc(Br)c(NC(=O)NCc2ncnn2C)c1 | 5.41% |
| O=C(CC1CCCC1)NCCNCc1cccc2c1OCCO2 | -0.912% |
| Cc1cc(CN2CCN(C(=O)CCc3ccco3)CC2)on1 | -2.6% |
| CC(C)OCCC(=O)NCCC(=O)N1CCN(c2ccccn2)CC1 | 2.56% |
| CC(C)c1nn(C)c(N2CCOCC2)c1CNCc1cscn1 | -3.83% |
| Cc1cnn(CC2CCCCN2C(=O)Cn2nc(C)c(Cl)c2C)c1 (stereo unspecified) | -6.24% |
| CCn1ccnc1CN1CCN(CCc2ccccn2)CC1C (stereo unspecified) | -8.74% |

| SMILES | cytotoxicity at 10 µM |
| --- | --- |
| Cc1nc(C2(NC(=O)NCc3cc(C#N)ccc3F)CCCC2)no1 | -4.2% |
| c1cnn(-c2ccc(CCNC3CCN(C4CC4)C3)cc2)c1 (stereo unspecified) | 2.84% |
| CC(C)(O)CN1CCN(C(=O)C2CSc3ccccc3O2)CC1 (stereo unspecified) | 2.16% |
| O=C1C(NCc2ccccc2O)CCN1Cc1ccccc1 (stereo unspecified) | -9.11% |
| CNS(=O)(=O)CC(=O)NC(C)Cc1ccc(-c2ccccc2)cc1 (stereo unspecified) | 7.69% |
| CN(C)C(=O)N1CCN(C(=O)c2ccc(Cl)c(Cl)c2)C(C)(C)C1 | -4.71% |
| O=C1CN(CCS(=O)(=O)c2ccc(Cl)cc2)CCN1 | -9.2% |
| CN(C(=O)c1ccc(OCC(F)F)nc1)c1ccc2c(c1)CCO2 | 13.6% |
| CC(C#N)CSc1ccccc1NCC(=O)NCc1ccccc1 (stereo unspecified) | -7.89% |
| O=C(C1CC1)N1CCC2(CC1)OCCO2 | 1.75% |
| O=C1NCCO[C@H]2CN(C(=O)Cc3cccs3)CC[C@@H]12 | -98.8% |
| COCCNC(=O)c1nc(-c2cn(C)cn2)n2ccccc12 | -104% |
| FC(F)(F)c1ccnc(N2CCC(c3nccn3CC3CC3)CC2)n1 | 3.03% |
| CN(C)CCNCC1(O)CCCN(Cc2cccc(F)c2F)C1=O (stereo unspecified) | -8.71% |
| CC(C)(O)CCc1cccc(C(=O)N2Cc3cnn(CCO)c3C2)c1 | 4.62% |
| COCCN1CCC(C(=O)N(C)Cc2cccc(Cl)c2)C1 (stereo unspecified) | -28.6% |
| CCC(c1nc(CC(C)C)nn1-c1ccccn1)n1cccn1 (stereo unspecified) | -8.74% |
| CCc1ncc(C(=O)N2CC(N3CCCCC3)C2)cn1 | -4.68% |
| CC(C)N1CCC(CC(=O)NCc2cc(O)ncn2)CC1 | 7.81% |
| Cc1noc(C)c1CCCNC(=O)C1CCN(C(=O)C2CCC2)CC1 | 3.72% |
| COCc1ccc(C(=O)N2CCCN(Cc3ccc(F)cc3)CC2)s1 | -1.78% |
| CC1(Cc2cccnc2)NCCc2[nH]cnc21 (stereo unspecified) | 12.1% |
| CC(=O)N1CCCn2nc(CNC(=O)N3CCCCC3)cc2C1 | -3.91% |

| SMILES | cytotoxicity at 10 µM |
| --- | --- |
| CN1CCC(c2n[nH]c(=O)n2-c2cccc(Cl)c2)CC1 | 33.9% |
| CSCC[C@@H](CO)n1ccnc1-c1ccncc1 | 7.21% |
| CC1=CCN(S(=O)(=O)c2cccc(C(=O)N3CCCN(C)CC3)c2)CC1 | -2.36% |
| CC1=NC2(CCN(CC(C)c3ccccc3)CC2)C(=O)N1 (stereo unspecified) | 5.33% |
| COCCC(=O)N1CCC2(CC1)CC(c1ccccc1)CN(C1CC1)C2 (stereo unspecified) | -0.173% |
| CCC(CO)N(Cc1cccs1)C(=O)CNS(=O)(=O)c1cccs1 (stereo unspecified) | 4.98% |
| COCC1CCN(C(=O)c2cn(Cc3ccccc3F)nn2)CC1 | 1.89% |
| NC(=O)C1CN(c2ncnc3c2Cc2ccccc2OC3)CCO1 (stereo unspecified) | 0.0255% |
| CCN1CCC2(CC1)c1nc[nH]c1CCN2S(C)(=O)=O | 6.33% |
| O=C(CC1COCCN1)NCCc1nc(Cc2ccccc2)no1 (stereo unspecified) | -2.81% |
| CC(C)[C@@H]1CN(Cc2cnc(C3CCCCC3)nc2)C[C@H]1N(C)C | -3.18% |
| CC(CN1CCCC1)C(=O)NCC1CCN(c2cnn(C)c(=O)c2)CC1 (stereo unspecified) | 0.301% |
| COCC1CCN(S(=O)(=O)NCC2COc3ccccc3C2)CC1 (stereo unspecified) | 7.64% |
| COc1cccc(CN(C)C(C)c2nccs2)c1OCCn1ccnc1 (stereo unspecified) | -0.21% |
| CC(C)[C@@H]1CN(Cc2ccccc2C#N)C[C@H]1C(=O)O | 6.3% |
| Cc1ccc(-c2cc(-c3c(C)nn(CCO)c3C)c(C#N)c(N)n2)cc1 | 15% |
| CCc1cnc(C)nc1NCc1nc(COC)no1 | 3.24% |
| O=C1CNCC(C(=O)N2CC(Oc3ccccc3Cl)C2)N1 (stereo unspecified) | 10.9% |
| O=C1N(Cc2cccc(F)c2F)CCCC1(O)CNCc1ccccn1 (stereo unspecified) | -9.28% |
| Cc1nnc2n1CCN(C(=O)c1cc3cc(F)ccc3[nH]1)C2 | 3.28% |
| Cc1ccc(OCCC(=O)N2CCCC(n3nc(C)nc3C)C2)cc1 (stereo unspecified) | -2.15% |
| CCc1csc(C2CCCN(C(=O)c3ccccn3)C2)n1 (stereo unspecified) | 1.36% |
| CCCn1nc2c(cc1=O)CN(Cc1nc(C)c(C)o1)CC2 | -6.16% |

| SMILES | cytotoxicity at 10 µM |
| --- | --- |
| O=C1COc2ccc(C(=O)NS(=O)(=O)c3ccccc3Cl)cc2N1 | -7.03% |
| O=C1COc2ccc(C(=O)NS(=O)(=O)c3ccccc3F)cc2N1 | -0.185% |
| O=C(CCCOc1ccccc1)N1CCCC1Cn1cccn1 (stereo unspecified) | -7.83% |
| NC(=O)c1cc(C2CCCN(CCCOc3ccc(F)cc3)C2)n[nH]1 (stereo unspecified) | -16.4% |
| O=C(c1cc(Cl)cc2cccnc12)N1CCN(CCO)CC1 | -2.07% |
| CC(=O)N1CCCN(C(=O)NCCNc2cnccn2)CC1 | -2.28% |
| CN(CC1(O)CCCCC1)C1CCCN(Cc2noc(C3CC3)n2)C1 (stereo unspecified) | -17.3% |
| CCc1nc(C2CCCN2C(=O)CCc2ccc3c(c2)OCO3)no1 (stereo unspecified) | -4.62% |
| Cc1cccc(-c2nc(CN3CCCCC3Cn3cncn3)no2)c1 (stereo unspecified) | -3.2% |
| Cc1noc(CCCC(=O)NC(C)c2ccccn2)n1 (stereo unspecified) | -10.9% |
| CCc1ccc(C(=O)N2CCN(CCS(C)(=O)=O)CC2)o1 | -8.03% |
| c1cc(NCc2ccncc2)nc(C2CCCN2)c1 (stereo unspecified) | -2.55% |
| CC(CNCc1ccc(F)cc1)Oc1ccccn1 (stereo unspecified) | 6.97% |
| O=C([C@@H]1CN(Cc2nccs2)C[C@H]2OCC[C@H]21)N1CCOCC1 | -105% |
| CC1=N[C@@]2(CC[C@@H]3CNC[C@@H]32)C(=O)N1CC(C)C | 2.98% |
| CC(=O)N1CCN(Cc2ccccn2)CC2(CC(=O)N(C)C2)C1 (stereo unspecified) | 1.23% |
| O=C(Cc1ccccn1)N1CCC2(CC1)CC(Oc1ccccn1)CO2 (stereo unspecified) | -0.0273% |
| CN(C)S(=O)(=O)N1C[C@H](Oc2cccnc2)[C@H]2OCCC[C@H]21 | 14.8% |
| CC=C(C)C(=O)NS(=O)(=O)c1ccc(C(F)(F)F)cn1 | 3.95% |
